Results: ChEMBL document CHEMBL1150782, “Strong and selective inhibitors of hepatitis B virus replication among novel N4-hydroxy- and 5-methyl-beta-L-deoxycytidine analogues” (Antimicrob Agents Chemother, 2007)

Tests used:
Hepatitis B virus [1] = assay: Antiviral activity against HBV in HepG2.2.15 cells assessed as decrease in extracellular viral DNA level by RT-PCR; format: functional, organism-based; conditions: HepG2 2.2.15
Procedure, shortened: (§1)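 HepG2.2.15 (HBV-transfected) cells, ~10^5 per well in DMEM with 10% FBS; compound added at various concentrations with daily medium changes. Supernatants taken at day 3, 6 or 9, cleared, proteinase K digested, and HBV DNA amplified by PCR with subgenomic primers. Products run on 1% agarose, ethidium stained and imaged, calibrated against cloned HBV genome dilutions. EC50 taken from dose-response curves as 50% reduction of medium HBV DNA.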

[2] = Cytotoxicity against human HL60 cells after 3 days by MTT assay; format: cell-based; conditions: HL-60 cells
Procedure, shortened: (§2)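 HL-60 cells in RPMI or HepG2 cells in DMEM, seeded at 50,000 per well. Exposed for 3 days to varying compound concentrations at 37°C under humidified 5% CO2. Growth read by MTT reduction to formazan. CC50 is the concentration inhibiting growth by 50%; mean ± SD of at least three independent experiments.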

[3] = Cytotoxicity against human HepG2 cells after 3 days by MTT assay; format: cell-based; procedure, shortened: as §2
Hepatitis B virus [4] = assay: Antiviral activity against HBV in HepG2.2.15 cells assessed as decrease in extracellular viral DNA level at 0.5 uM by PCR; format: functional, organism-based; conditions: HepG2 2.2.15, TDE = time-dependent effect; procedure, shortened: as §1
[5] = Inhibition of HBV DNA polymerase; set-up: species or system Hepatitis B virus
Procedure, shortened: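 Endogenous polymerase assay using HBV virions purified from untreated patient serum (>10^7 GE/ml) by ultracentrifugation and a sucrose step gradient. Incubated 1 h at 37°C; [3H]dCMP incorporation counted; IC50 from inhibition curves.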

Hepatitis B virus [6] = assay: Antiviral activity against HBV in HepG2.2.15 cells assessed as decrease in extracellular viral DNA level at 0.1 uM by PCR; format: functional, organism-based; conditions: HepG2 2.2.15, TDE = time-dependent effect; procedure, shortened: as §1
Hepatitis B virus [7] = assay: Antiviral activity against HBV in HepG2.2.15 cells assessed as decrease in extracellular viral DNA level at 0.3 uM by PCR; format: functional, organism-based; conditions: HepG2 2.2.15, TDE = time-dependent effect; procedure, shortened: as §1
[8] = Cytotoxicity against human CEM cells; format: cell-based; conditions: CCRF-CEM cells
[9] = Inhibition of duck HBV DNA polymerase; set-up: species or system Duck hepatitis B virus

| SMILES | EC50 (Hepatitis B virus [1]) [µM] | CC50 at 72 h [2] [µM] | CC50 at 72 h [3] [µM] | IC50 [5] [µM] | other results |
| --- | --- | --- | --- | --- | --- |
| Cc1cn([C@@H]2C[C@@H](F)[C@H](CO)O2)c(=O)nc1N | > 50 | 1650 | 1800 | – | – |
| O=c1nc(NO)ccn1[C@@H]1CS[C@H](CO)O1 | 0.51 | 1450 | 1320 | – | Activity (Hepatitis B virus [4]): tde |
| O=c1nc(NO)c(F)cn1[C@@H]1C[C@@H](O)[C@H](CO)O1 | 4.5 | 1370 | 920 | – | – |
| Cc1cn([C@@H]2C=C[C@H](COP(=O)(O)OP(=O)(O)OP(=O)(O)O)O2)c(=O)nc1N | – | – | – | 6.2 | – |
| O=c1nc(NO)ccn1[C@@H]1C=C[C@H](CO)O1 | 0.03 | 3500 | 2500 | – | Activity (Hepatitis B virus [6]): tde |
| Cc1cn([C@@H]2C[C@@H](N=[N+]=[N-])[C@H](CO)O2)c(=O)nc1N | 13 | 1900 | 1750 | – | – |
| Nc1ccn([C@@H]2CS[C@H](CO)O2)c(=O)n1 [LAMIVUDINE] | 0.1 | 1400 | 1200 | – | Activity (Hepatitis B virus [7]): tde |
| Cc1cn([C@@H]2C[C@@H](O)[C@H](COP(=O)(O)OP(=O)(O)OP(=O)(O)O)O2)c(=O)nc1NO | – | – | – | 4 | – |
| Nc1ccn([C@@H]2CC[C@H](CO)O2)c(=O)n1 | 0.2 | 94 | 85 | – | CC50 [8]: 70 µM |
| Nc1nc(=O)n([C@@H]2CS[C@H](CO)O2)cc1F [EMTRICITABINE] | 0.1 | 845 | 765 | – | – |
| O=c1nc(NO)ccn1[C@@H]1C=C[C@H](COP(=O)(O)OP(=O)(O)OP(=O)(O)O)O1 | – | – | – | 0.21 | – |
| Nc1ccn([C@@H]2CS[C@H](COP(=O)(O)OP(=O)(O)OP(=O)(O)O)O2)c(=O)n1 [LAMIVUDINE TRIPHOSPHATE] | – | – | – | 0.3 | – |
| [N-]=[N+]=N[C@@H]1C[C@@H](n2ccc(NO)nc2=O)O[C@H]1CO | 50 | 2000 | 1160 | – | – |
| Cc1cn([C@@H]2C[C@@H](N=[N+]=[N-])[C@H](COP(=O)(O)OP(=O)(O)OP(=O)(O)O)O2)c(=O)nc1N | – | – | – | 0.85 | – |
| Cc1cn([C@@H]2C=C[C@H](CO)O2)c(=O)nc1N | > 50 | 600 | 1400 | – | – |
| O=c1nc(NO)ccn1[C@@H]1C[C@@H](O)[C@H](COP(=O)(O)OP(=O)(O)OP(=O)(O)O)O1 | – | – | – | 6 | – |
| Cc1cn([C@@H]2CC[C@H](CO)O2)c(=O)nc1N | > 50 | 950 | 1550 | – | – |
| O=c1nc(NO)ccn1[C@@H]1CC[C@H](COP(=O)(O)OP(=O)(O)OP(=O)(O)O)O1 | – | – | – | 0.99 | – |
| O=c1nc(NO)ccn1[C@@H]1C[C@@H](O)[C@H](CO)O1 | 2.38 | 460 | 545 | – | – |
| O=c1nc(NO)c(F)cn1[C@@H]1CS[C@H](CO)O1 | 5 | 770 | 855 | – | – |
| Nc1ccn([C@@H]2C=C[C@H](CO)O2)c(=O)n1 | – | – | – | – | CC50 [8]: 20 µM |
| Cc1cn([C@@H]2C[C@@H](F)[C@H](COP(=O)(O)OP(=O)(O)OP(=O)(O)O)O2)c(=O)nc1N | – | – | – | 1.9 | – |
| Cc1cn([C@H]2C[C@H](O)[C@@H](CO)O2)c(=O)[nH]c1=O [DOXRIBTIMINE] | 0.3 | 1760 | 2100 | – | – |
| Cc1cn([C@@H]2CC[C@H](COP(=O)(O)OP(=O)(O)OP(=O)(O)O)O2)c(=O)nc1N | – | – | – | 6.5 | – |
| Cc1cn([C@@H]2C[C@@H](O)[C@H](COP(=O)(O)OP(=O)(O)OP(=O)(O)O)O2)c(=O)[nH]c1=O [TELBIVUDINE 5'TRIPHOSPHATE] | – | – | – | 0.46 | IC50 [9]: 1 µM |
| Cc1cn([C@@H]2C[C@@H](O)[C@H](CO)O2)c(=O)nc1NO | 5.04 | 600 | 490 | – | – |
| Cc1cn([C@@H]2C[C@@H](O)[C@H](CO)O2)c(=O)nc1N | 0.9 | > 2000 | > 2000 | – | – |
| O=c1nc(NO)ccn1[C@@H]1CC[C@H](CO)O1 | 0.55 | 1600 | 2250 | – | – |
| O=c1nc(NO)ccn1[C@@H]1CC(F)[C@H](CO)O1 (stereo partly specified) | 25 | 4400 | 820 | – | – |
| Cc1cn([C@@H]2C[C@@H](O)[C@H](COP(=O)(O)OP(=O)(O)OP(=O)(O)O)O2)c(=O)nc1N | – | – | – | 0.9 | – |
